Reference: ChEMBL document CHEMBL4261552, “4-Hydroxy-N-[3,5-bis(trifluoromethyl)phenyl]-1,2,5-thiadiazole-3-carboxamide: a novel inhibitor of the canonical NF-κB cascade” (Medchemcomm, 2017)

Key:
[1] = target: T1, Inhibitor of nuclear factor kappa-B kinase subunit epsilon (Homo sapiens) (UniProt Q14164); assay: Inhibition of human IKKepsilon at 100 uM using ERLLDDRHDSGLDSMKDEE as substrate after 60 mins in presence of ATP by ADP-Glo kinase assay relative to control
T1 sequence (whole entry): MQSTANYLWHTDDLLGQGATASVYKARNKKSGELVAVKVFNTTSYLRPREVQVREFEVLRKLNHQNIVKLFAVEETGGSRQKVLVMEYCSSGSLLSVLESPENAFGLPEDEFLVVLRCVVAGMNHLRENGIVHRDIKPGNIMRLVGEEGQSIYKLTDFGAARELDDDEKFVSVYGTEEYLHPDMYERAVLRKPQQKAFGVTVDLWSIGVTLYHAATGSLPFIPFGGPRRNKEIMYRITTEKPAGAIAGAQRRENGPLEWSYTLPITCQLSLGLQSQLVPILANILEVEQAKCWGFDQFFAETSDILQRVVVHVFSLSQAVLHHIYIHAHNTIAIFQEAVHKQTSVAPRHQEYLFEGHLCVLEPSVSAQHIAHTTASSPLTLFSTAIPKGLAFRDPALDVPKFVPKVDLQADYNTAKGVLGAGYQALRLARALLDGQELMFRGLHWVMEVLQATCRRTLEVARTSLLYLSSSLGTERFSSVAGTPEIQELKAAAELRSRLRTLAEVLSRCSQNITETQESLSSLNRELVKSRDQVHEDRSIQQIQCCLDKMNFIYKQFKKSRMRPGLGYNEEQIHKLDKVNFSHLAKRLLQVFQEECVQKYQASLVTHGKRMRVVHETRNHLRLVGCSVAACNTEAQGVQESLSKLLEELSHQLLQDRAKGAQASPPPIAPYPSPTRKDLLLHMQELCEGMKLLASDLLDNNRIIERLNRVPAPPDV

[2] = target: T2, Inhibitor of nuclear factor kappa-B kinase subunit beta (Homo sapiens, UniProt O14920); assay: Inhibition of IKK-beta in human Jurkat cells assessed as reduction in TNFalpha-stimulated IkBalpha degradation preincubated for 60 mins followed by TNFalpha stimulation for 20 mins by immunoblot analysis; type: cell-based
T2 sequence (O14920 whole entry): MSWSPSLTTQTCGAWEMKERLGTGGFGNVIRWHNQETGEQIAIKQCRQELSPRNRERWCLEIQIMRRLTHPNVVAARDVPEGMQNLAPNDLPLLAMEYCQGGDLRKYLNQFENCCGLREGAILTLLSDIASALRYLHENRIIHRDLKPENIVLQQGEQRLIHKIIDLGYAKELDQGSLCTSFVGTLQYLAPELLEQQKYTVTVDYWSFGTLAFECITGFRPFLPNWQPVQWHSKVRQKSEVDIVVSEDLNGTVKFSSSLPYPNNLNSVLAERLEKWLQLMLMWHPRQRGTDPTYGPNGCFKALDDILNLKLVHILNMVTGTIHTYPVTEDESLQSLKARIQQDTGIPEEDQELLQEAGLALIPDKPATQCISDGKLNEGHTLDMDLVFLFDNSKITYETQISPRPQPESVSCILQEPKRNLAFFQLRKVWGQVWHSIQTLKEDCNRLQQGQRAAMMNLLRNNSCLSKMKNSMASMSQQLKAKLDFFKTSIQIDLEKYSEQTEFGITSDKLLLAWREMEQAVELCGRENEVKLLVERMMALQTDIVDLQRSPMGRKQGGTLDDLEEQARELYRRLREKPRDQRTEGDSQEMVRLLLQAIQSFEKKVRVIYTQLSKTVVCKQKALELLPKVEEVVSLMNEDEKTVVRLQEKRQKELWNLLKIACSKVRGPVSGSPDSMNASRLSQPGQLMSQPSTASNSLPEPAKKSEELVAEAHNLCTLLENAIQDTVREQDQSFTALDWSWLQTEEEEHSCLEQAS

MDA-MB-231 [3] = assay: Inhibition of constitutively activated canonical NF-kB signaling pathway in human MDA-MB-231 cells assessed as residual activity at 10 uM after 6 hrs by luciferase reporter gene assay relative to control; type: cell-based
Summary of the method: (§1)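 MDA-MB-231 cells (constitutive NF-κB) nucleofected with 3 µg of NF-κB-RE firefly luciferase plus TK-Renilla plasmids (10:1), then cultured 24 h. Compound added for a further 6 h or 24 h, without stimulus. Firefly/Renilla ratio expressed as % of DMSO-treated control; mean ± SD of three independent experiments.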

MDA-MB-231 [4] = assay: Inhibition of constitutively activated canonical NF-kB signaling pathway in human MDA-MB-231 cells assessed as residual activity at 10 uM after 24 hrs by luciferase reporter gene assay relative to control; type: cell-based; summary of the method: as §1
MDA-MB-231 [5] = assay: Antiproliferative activity against human MDA-MB-231 cells assessed as DNA content after 72 hrs by Hoechst 33258 staining based fluorescence assay; type: functional, cell-based; details: MDA-MB-231, 72 h
Summary of the method: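 MDA-MB-231 cells (5 x 10³/well) grown in DMEM with 10% FBS and exposed to 0.001 - 200 µM compound or DMSO vehicle for 72 h. Cells were washed with PBS and lysed in 0.02% SDS in SSC buffer for 1 h at 37 °C. Hoechst 33258 (1 µg/mL) was then added and fluorescence read at ex 355/em 460 nm. IC50 taken by nonlinear regression; mean ± SD of three independent experiments.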

MDA-MB-231 [6] = assay: Cytotoxicity against human MDA-MB-231 cells after 72 hrs by CellTox green assay; type: cell-based; details: MDA-MB-231, 72 h
Summary of the method: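 MDA-MB-231 cells (5×10^3/well) exposed to 0.001 - 100 µM compound or DMSO vehicle for 72 h. Membrane-integrity loss read by CellTox green fluorescence. IC50 taken by nonlinear regression; mean ± SD of three independent experiments.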

Compound O=C(Nc1cc(C(F)(F)F)cc(C(F)(F)F)c1)c1nsnc1O has an inhibition [1] of 30.2%, an IC50 [2] of 143 nM and an Activity (MDA-MB-231 [3]) of 96.1%. For the same compound, the Activity (MDA-MB-231 [4]) was 63%, the IC50 (MDA-MB-231 [5]) was 1290 nM and the IC50 (MDA-MB-231 [6]) was 53000 nM.
O=C(Nc1cc(C(F)(F)F)cc(C(F)(F)F)c1)c1cc(Cl)ccc1O [IMD-0354] was tested, and the inhibition [1] was 30.5%, the IC50 [2] was 218 nM and the Activity (MDA-MB-231 [3]) was 99%. For the same compound, the Activity (MDA-MB-231 [4]) was 58.3%, the IC50 (MDA-MB-231 [5]) was 640 nM and the IC50 (MDA-MB-231 [6]) was 850 nM.
